According to article PMC6290999 (Journal of controlled release : official journal of the …, 2017):

Key:
Pin1 [1] = biological target: T1, Pin1 (Homo sapiens, UniProt Q13526); assay: Western blotting of Pin1 and its substrates in HCC cells; type: cell-based; details: 72 h; for Pin1 expression: 20 μM ATRA
Procedure, shortened: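 PIN1-shRNA or scrambled-shRNA HuH7 and PLC lines were made by lentiviral transduction with 1 μg/mL puromycin selection. Lysates prepared in RIPA and quantified by BCA, run on SDS-PAGE and transferred to PVDF. Blocked in 5% milk, probed with anti-Pin1 (1:3000) then HRP secondary, detected by chemiluminescence; β-actin as loading control.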

HuH7 cells [2] = assay: Cell viability assay; type: cell-based, human; details: 0 to 40 μM ATRA; 24 h, 48 h, 72 h
Procedure, shortened: (§1)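 Seeded in 96-well plates at 3000 (HuH7) or 6000 (PLC) cells/well in DMEM or MEM with 10% FBS and cultured overnight. Treated with blank PLLA particles, free drug or drug-loaded PLLA particles; untreated control. MTT (5 mg/mL stock) added for 3 h, formazan dissolved in DMSO, absorbance read at 490 nm. Viability = OD sample/OD control × 100; IC50 calculated from inhibition rates.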

PLC cells = assay: Cell viability assay; type: cell-based, human; details: 0 to 40 μM ATRA; 24 h, 48 h, 72 h
Procedure, shortened: as §1

[3] = tested on: normal human liver L-02 cells; assay: Cell viability assay; type: cell-based; details: even at 20 μM
shV–HuH7 cells = assay: Cell viability assay; type: cell-based, human; details: 20 μM, 72 h
shPin1–HuH7 cells = assay: Cell viability assay; type: cell-based, human; details: 20 μM
shV–PLC cells = assay: Cell viability assay; type: cell-based, human; details: 20 μM; 24 h, 48 h, 72 h
Procedure, shortened: (§2)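 Stable lines made by lentiviral pLKO.1 shRNA (PIN1 or scrambled) produced in 293T with pVSVG, pREV and pMDL helpers. PLC cells were infected, selected with 1 μg/mL puromycin and checked by Western blot. Viability read by MTT: 3 h incubation, DMSO solubilisation, 490 nm, expressed as OD sample/OD control × 100.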

shPin1–PLC cells = assay: Cell viability assay; type: cell-based, human; details: 20 μM; 24 h, 48 h, 72 h
Procedure, shortened: as §2

HuH7 cells [4] = assay: Focus formation assay; type: cell-based, human; details: 72 h treatment, then 10~14 days; vs control cells
Procedure, shortened: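 HuH7 seeded at 500 or 2000 cells/well in 12- or 6-well plates, cultured overnight, then treated 72 h with blank PLLA particles, free drug or drug-loaded PLLA particles. Medium then replaced and cells grown 10~14 days. Fixed and stained with 0.5% methylene blue in methanol; colonies above 50 cells counted. Focus area given as % of untreated control; triplicates.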

HuH7 cells [5] = assay: Cell cycle and apoptosis analysis; type: cell-based, human; details: 10 μM and 20 μM ATRA, 72 h
Procedure, shortened: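 HuH7 seeded at 0.9 × 10⁴ cells/cm², cultured overnight, then given blank PLLA particles (0.25 mg/mL), free drug (10 and 20 μM) or drug-loaded PLLA particles (10 and 20 μM drug) for 72 h; untreated cells as control. Trypsinised cells fixed in 70% ethanol (4°C, 2 h), stained with propidium iodide (30 min, 37°C, dark) using a kit, then analysed by flow cytometry.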

Pin1 [6] = biological target: T1, Pin1; assay: Pin1 and substrate expression in xenograft tumors; type: in vivo, BALB/c nu/nu mice; details: immunofluorescence staining, 3 weeks treatment
Procedure, shortened: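 Male nude mice carried subcutaneous hind-limb HuH7 xenografts (4 × 10⁶ cells) and were treated for three weeks. Frozen tumour sections (10 μm) fixed in acetone 10 min, permeabilised and blocked with 1% Triton X-100 plus 10% donkey serum for 40 min. Primary antibodies (PIN1, Ki67) applied 24 h at 4°C, secondary 1 h at room temperature, DAPI nuclear stain.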

[7] = Weight of mice in xenograft experiment; type: in vivo, BALB/c nu/nu mice; details: 3 weeks treatment
Procedure, shortened: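 Male BALB/c nu/nu mice bore subcutaneous hind-limb HuH7 xenografts (4 × 10⁶ cells) and were randomised at about 50 mm³. Groups received saline, free drug (ethanol diluted in corn oil), blank PLLA particles, slow-release pellet, or drug-loaded particles in saline. Dosing was i.p. at 15 mg/kg drug, twice weekly for three weeks. Body weight recorded weekly.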

[8] = under physiological conditions ref 41; cited from earlier work

T1 sequence (Q13526 whole entry): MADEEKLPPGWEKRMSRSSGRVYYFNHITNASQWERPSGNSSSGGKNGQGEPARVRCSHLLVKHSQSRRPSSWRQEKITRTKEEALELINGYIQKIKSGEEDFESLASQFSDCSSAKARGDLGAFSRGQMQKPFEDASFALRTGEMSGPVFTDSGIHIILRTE

Expression of Pin1 and its substrates (β-catenin, c-JUN, NF-κB, Cyclin D1, CDK2, CDK6) (Pin1 [1]; HuH7 and PLC cells, 5-20 μM ATRA): obvious dose-dependent down-regulations
Pin1 expression (Pin1 [1]; shPin1–HuH7 and shPin1–PLC cells): did not affect
Pin1 expression (Pin1 [1]; shV–HuH7 and shV–PLC cells): significantly down-regulated
Expression of Pin1 and Ki67 in tumors vs saline group (Pin1 [6]): did not induce obvious changes
Weights of mice vs saline group [7]: did not induce significant changes
SMILES: CC1=C(/C=C/C(C)=C/C=C/C(C)=C/C(=O)O)C(C)(C)CCC1 [ATRA, all-trans retinoic acid]
Inhibition on HuH7 cell viability (HuH7 cells [2]): Dose-dependent inhibition
Inhibition on PLC cell viability (PLC cells): dose-dependent inhibition
Inhibition on viability of L-02 cells [3]: no significant inhibition
Decrease of cell viability (shV–HuH7 cells): approximately 36%
Inhibition on cell viability (shV–HuH7 cells; 24 h, 48 h): very significant (p < 0.001) time-dependent inhibition
Decrease of cell viability (shPin1–HuH7 cells; 24 h and 48 h): did not decrease cell viability
Reduction of cell viability (shPin1–HuH7 cells; 72 h): about 15%
Inhibition on cell viability (shV–PLC cells): significant time-dependent inhibition
Decrease of cell viability (shPin1–PLC cells): did not decrease cell viability
Number and area of foci (HuH7 cells [4]): significant dose-dependent reductions
Apoptosis (HuH7 cells [5]): did not induce significant apoptosis
Proportion of cells in G0/G1 phase (HuH7 cells [5]): significantly increased
Proportion of cells in G2/M phase (HuH7 cells [5]): decreased
Aqueous solubility [8]: 0.21 µM
